Published values of several laboratories.
Protocols differ between the studies behind these lines. In brackets after ≈: the same amount, converted by molar mass.

SMILES	target or system	test	system	conditions	endpoint	result
COc1cc(C2Oc3cc([C@H]4Oc5cc(O)cc(O)c5C(=O)[C@@H]4O)ccc3OC2CO)ccc1O (some centres unmarked)	–	–	Caco-2	100 µg/mL, 2 h	Papp B→A	17.2 ×10⁻⁶ cm/s
CCN1CCN(Cc2ccc(Nc3nc4ccc(Oc5ccnc(NC(=O)C6CCN(C)CC6)c5)cc4n3C)cc2C(F)(F)F)CC1	–	–	–	–	pKa	8.8
Cc1cc(C)c(CNC(=O)c2cc(Cl)c3c(c2C)O[C@@](C)([C@H]2CC[C@H](N(C)C)CC2)O3)c(=O)[nH]1	–	–	Caco-2	10 µM	Papp B→A	20.4 ×10⁻⁶ cm/s
O=c1c(O[C@@H]2O[C@H](CO)[C@H](O)[C@H](O)[C@H]2O)c(-c2ccc(O)c(O)c2)oc2cc(O)cc(O)c12	–	–	Caco-2	100 µg/mL	Papp A→B	0.383 ×10⁻⁶ cm/s
COc1ccc(-c2nn(-c3ccccc3)cc2C=NNc2cn[nH]c(=O)c2Cl)cc1	Jurkat	cell growth or viability, imaging	–	–	CC50	> 40 µM
COc1cc(/C=C/c2cc(/C=C/c3ccc(O)c(OC)c3)n(-c3ccc(Cl)cc3Cl)n2)ccc1O	WRL68	cell growth or viability, MTT	–	48 h	CC50	> 99 µM
O=c1c(-c2ccc(O)cc2)coc2c([C@@H]3O[C@H](CO)[C@@H](O)[C@H](O)[C@H]3O)c(O)ccc12	–	–	Caco-2	100 µg/mL, 2 h	Papp B→A	5.66 ×10⁻⁶ cm/s
CC[C@H](C)[C@H](NC(=O)[C@H](CCC(=O)O)NC(=O)[C@H](CCC(=O)O)NC(=O)[C@@H]1CCCN1C(=O)[C@H](CO)NC(=O)[C@H](C)NC(=O)[C@H](CC(=O)O)NC(=O)[C@H](CCC(=O)O)NC(=O)[C@H](CCC(=O)O)NC(=O)[C@@H]1CCCN1C(=O)[C@H](CCCCNC(=O)COCCOCCNC(=O)COCCOCCNC(=O)CC[C@H](NC(=O)CCCCCCCCCCCCCCCCC(=O)O)C(=O)O)NC(=O)[C@H](C)NC(=O)[C@@H]1CCCN1C(=O)[C@H](C)NC(=O)CC(C)C)C(=O)N[C@@H](CCC(N)=O)C(=O)N[C@@H](CCCNC(=N)N)C(=O)N[C@@H](Cc1ccc(O)cc1)C(=O)N[C@@H](Cc1ccc(O)cc1)C(=O)N[C@H](C(=O)N[C@@H](CO)C(=O)N[C@@H](CC(C)C)C(=O)N[C@@H](CCCNC(=N)N)C(=O)N[C@@H](Cc1c[nH]cn1)C(=O)N[C@@H](Cc1ccc(O)cc1)C(=O)N[C@@H](Cc1ccc(O)cc1)C(=O)N[C@@H](CC(N)=O)C(=O)N[C@@H](Cc1c[nH]c2ccccc12)C(=O)N[C@@H](CC(C)C)C(=O)N[C@H](C(=O)N[C@@H](CCCNC(=N)N)C(=O)N[C@@H](CCC(N)=O)C(=O)N[C@@H](CCCNC(=N)N)C(=O)N[C@@H](Cc1ccc(O)cc1)C(N)=O)[C@@H](C)O)C(C)C	–	–	male beagle dog, plasma	subcutaneous, 5 nmol/kg	Tmax	32 h
COc1cc(/C=C/C(=O)/C=C/c2ccc(O)c(OC)c2)ccc1O	WRL68	cell growth or viability, MTT	–	3.2 µg/mL, 48 h	viability	11.5%
NC/C(=C\F)COc1cccc(Cn2c(=S)[nH]c(=O)c3[nH]cnc32)c1	ATP-dependent translocase ABCB1 (ABCB1, Homo sapiens, UniProt P08183)	transporter efflux, inhibitor	–	30 µM	inhibition	< 50%
N#Cc1ccc(C[C@H](Nc2ncc(-c3ccc(F)cc3)o2)C(=O)N2CCc3ccccc32)cc1	–	–	aqueous buffer	2 h, pH 7.4, 37 °C	kinetic solubility	1.8 µM (≈ 0.814 µg/mL)
